Source: ChEMBL document CHEMBL2046403, “Biochemical and pharmacological evaluation of 4-hydroxychromen-2-ones bearing polar C-3 substituents as anticoagulants” (Eur J Med Chem, 2012)

Experiments:
Rattus norvegicus [1] = assay: Hepatotoxicity in Wistar albino rat assessed as change in serum protein level at 0.5 mg/kg, ip measured after 24 hrs; format: toxicity, organism-based; parameters: dose 0.5 mg/kg, route intraperitoneal; conditions: in vivo
Plasma [2] = assay: Anticoagulant activity in Wistar albino rat plasma assessed as international normalized ratio at 0.1 mg/kg, ip; format: functional; conditions: route intraperitoneal
In short: (§1)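 Adult Wistar rats (2.5 months, 220–250 g), three per compound and control, were given a single i.p. dose of 0.1 or 0.5 mg/kg in ethanol solution and sacrificed 24 h later. […] Plasma prothrombin time was measured by Quick method and reported in seconds and as INR, from at least three measurements.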

Plasma [3] = assay: Anticoagulant activity in Wistar albino rat plasma assessed as international normalized ratio at 0.5 mg/kg/day, ip administered for 5 days measured after second dose; format: functional; conditions: route intraperitoneal
In short: (§2)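 Wistar rats, three per group, were dosed i.p. at 0.5 mg/kg per day over five days in ethanol solution and sacrificed on day six. Plasma prothrombin time was measured by Quick method after the second 0.5 mg/kg administration, reported in seconds and INR. Where animals were dosed more than once, PTs were averaged.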

Plasma [4] = assay: Anticoagulant activity in Wistar albino rat plasma assessed as international normalized ratio at 0.5 mg/kg, ip; format: functional; conditions: route intraperitoneal; in short: as §1
Rattus norvegicus [5] = assay: Hepatotoxicity in Wistar albino rat assessed as change in serum bilirubin level at 0.5 mg/kg, ip measured after 24 hrs; format: toxicity, organism-based; parameters: dose 0.5 mg/kg, route intraperitoneal; conditions: in vivo
Plasma [6] = assay: Anticoagulant activity in Wistar albino rat plasma assessed as fibrinogen level at 0.5 mg/kg/day, ip administered for 5 days; format: functional; conditions: route intraperitoneal
In short: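 Wistar rats (220–250 g), three per group, got one i.p. dose of 0.5 mg/kg per day for five days and were sacrificed on day six. […] Plasma fibrinogen was measured by biuret method at 540 nm.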

Rattus norvegicus [7] = assay: Hepatotoxicity in Wistar albino rat assessed as change in serum ALT level at 0.5 mg/kg, ip measured after 24 hrs; format: toxicity, organism-based; parameters: dose 0.5 mg/kg, route intraperitoneal; conditions: in vivo
Plasma [8] = assay: Anticoagulant activity in Wistar albino rat plasma assessed as fibrin time; format: functional
In short: (§3)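 Adult albino Wistar rats (2.5 months old, 220–250 g), three per compound and control. […] Fibrin time and fibrinogen were determined on plasma. Fibrinogen was quantified by biuret method at 540 nm. At least three measurements, reported with standard deviation.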

Rattus norvegicus [9] = assay: Hepatotoxicity in Wistar albino rat assessed as change in serum ALP level at 0.5 mg/kg, ip measured after 24 hrs; format: toxicity, organism-based; parameters: dose 0.5 mg/kg, route intraperitoneal; conditions: in vivo
[10] = target: VKORC1 (Rattus norvegicus); assay: Inhibition of VKORC1
Rattus norvegicus [11] = assay: Hepatotoxicity in Wistar albino rat assessed as change in serum gamma-GT level at 0.5 mg/kg, ip administered for 5 days measured after second compound dose; format: toxicity, organism-based; parameters: dose 0.5 mg/kg, route intraperitoneal; conditions: in vivo, 120 h
Rattus norvegicus [12] = assay: Hepatotoxicity in Wistar albino rat assessed as change in serum AST level at 0.5 mg/kg, ip measured after 24 hrs relative to untreated control; format: toxicity, organism-based; parameters: dose 0.5 mg/kg, route intraperitoneal; conditions: in vivo
In short: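 Serum AST was measured 24 h after a single 0.5 mg/kg i.p. dose (ethanol solution) in Wistar rats, three per group, by IFCC UV kinetic method at 340 nm. Activity was expressed as fold of the negative (96% ethanol) control, and compared by one-way ANOVA with post-hoc tests.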

Plasma [13] = assay: Anticoagulant activity in Wistar albino rat plasma assessed as fibrinogen level; format: functional; in short: as §3
Plasma [14] = assay: Anticoagulant activity in Wistar albino rat plasma assessed as prothrombin time at 0.5 mg/kg, ip relative to warfarin; format: functional; conditions: route intraperitoneal
In short: (§4)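 Rats (Wistar, 220–250 g, n=3 per group) were dosed i.p. with 0.5 mg/kg compound in ethanol solution. Prothrombin time was measured in plasma by Quick method and expressed as fold of the matching control value. […] Groups were compared by one-way ANOVA with Dunnett T3 or Bonferroni post-hoc tests.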

Rattus norvegicus [15] = assay: Drug metabolism in Wistar albino rat assessed as 7-hydroxycoumarin level in urine at 1 mg/kg, ip measured after 72 hrs by GC/MS analysis; conditions: in vivo
Plasma [16] = assay: Anticoagulant activity in Wistar albino rat plasma assessed as prothrombin time at 0.1 mg/kg, ip; format: functional; conditions: route intraperitoneal; in short: as §1
Rattus norvegicus [17] = assay: Hepatotoxicity in Wistar albino rat assessed as change in serum ALT level at 0.5 mg/kg/day, ip administered for 5 days measured after second compound dose; conditions: in vivo, 120 h
Rattus norvegicus [18] = assay: Hepatotoxicity in Wistar albino rat assessed as change in serum iron level at 0.5 mg/kg/day, ip administered for 5 days measured after second compound dose; format: toxicity, organism-based; parameters: route intraperitoneal; conditions: in vivo, 120 h
Rattus norvegicus [19] = assay: Hepatotoxicity in Wistar albino rat assessed as change in serum AST level at 0.5 mg/kg/day, ip administered for 5 days measured after second compound dose; conditions: in vivo, 120 h
Plasma [20] = assay: Anticoagulant activity in Wistar albino rat plasma assessed as prothrombin time at 0.5 mg/kg/day, ip administered for 5 days measured after second dose; format: functional; conditions: route intraperitoneal; in short: as §2
Plasma [21] = assay: Anticoagulant activity in human plasma assessed as prothrombin time at 1 mg/ml; format: functional
In short: (§5)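 Frozen human plasma (blood type A+) was used. Compounds were prepared at 1 mg/mL in a vehicle of 96% EtOH, 0.9% NaCl, 20% glycerol and phosphate buffer pH 7. Prothrombin time was measured by Quick method and reported in seconds and as INR, with SD from at least three measurements.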

Rattus norvegicus [22] = assay: Anticoagulant activity in Wistar rats in vivo assessed as prothrombin time
Plasma [23] = assay: Anticoagulant activity in human plasma assessed as international normalized ratio at 1 mg/ml; format: functional; in short: as §5
Rattus norvegicus [24] = assay: Hepatotoxicity in Wistar albino rat assessed as change in serum gamma-GT level at 0.5 mg/kg, ip measured after 24 hrs; format: toxicity, organism-based; parameters: dose 0.5 mg/kg, route intraperitoneal; conditions: in vivo
Rattus norvegicus [25] = assay: Hepatotoxicity in Wistar albino rat assessed as change in serum AST level at 0.5 mg/kg, ip measured after 24 hrs; format: toxicity, organism-based; parameters: dose 0.5 mg/kg, route intraperitoneal; conditions: in vivo
Rattus norvegicus [26] = assay: Hepatotoxicity in Wistar albino rat assessed as change in serum albumin level at 0.5 mg/kg, ip measured after 24 hrs; format: toxicity, organism-based; parameters: dose 0.5 mg/kg, route intraperitoneal; conditions: in vivo
Plasma [27] = assay: Anticoagulant activity in Wistar albino rat plasma assessed as prothrombin time at 0.5 mg/kg, ip; format: functional; conditions: route intraperitoneal
In short: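 Adult Wistar rats (2.5 months, 220–250 g), three per compound and control, were given a single i.p. dose of 0.1 or 0.5 mg/kg in ethanol solution and sacrificed 24 h later. Plasma prothrombin time was measured by Quick method and reported in seconds and as INR, from at least three measurements.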

Plasma [28] = assay: Anticoagulant activity in Wistar albino rat plasma assessed as prothrombin time at 0.5 mg/kg, ip relative to untreated control; format: functional; conditions: route intraperitoneal; in short: as §4
Rattus norvegicus [29] = assay: Hepatotoxicity in Wistar albino rat assessed as change in serum iron level at 0.5 mg/kg, ip measured after 24 hrs; format: toxicity, organism-based; parameters: dose 0.5 mg/kg, route intraperitoneal; conditions: in vivo
Rattus norvegicus [30] = assay: Drug metabolism in Wistar albino rat assessed as coumarin-7-glucuronide level in urine at 1 mg/kg, ip measured after 72 hrs by GC/MS analysis; conditions: in vivo
Rattus norvegicus [31] = assay: Toxicity in Wistar albino rat assessed as lethal dose at 0.5 mg/kg/day, ip administered for 5 days; format: organism-based; parameters: route intraperitoneal; conditions: in vivo, 120 h
Rattus norvegicus [32] = assay: Hepatotoxicity in Wistar albino rat assessed as change in serum protein level at 0.5 mg/kg/day, ip administered for 5 days; format: toxicity, organism-based; parameters: route intraperitoneal; conditions: in vivo, 120 h
Rattus norvegicus [33] = assay: Hepatotoxicity in Wistar albino rat assessed as change in serum albumin level at 0.5 mg/kg/day, ip administered for 5 days; format: toxicity, organism-based; parameters: route intraperitoneal; conditions: in vivo, 120 h

| SMILES | Activity (Rattus norvegicus [1]) [g/L] | Activity (Rattus norvegicus [5]) [µmol/L] | Activity (Plasma [6]) [g/L] | Activity (Rattus norvegicus [7]) [U/L] | Time (Plasma [8]) [s] | Activity (Rattus norvegicus [9]) [U/L] | Activity (Rattus norvegicus [11]) [U/L] | fold change (FC) (Rattus norvegicus [12]) | Activity (Plasma [13]) [g/L] | Drug metabolism (Rattus norvegicus [15]) | PT (Plasma [16]) [s] | ALT (Rattus norvegicus [17]) [U/L] | Activity (Rattus norvegicus [18]) [µmol/L] | PT (Plasma [21]) [s] | IC50 (Rattus norvegicus [22]) [µM] | Activity (Rattus norvegicus [24]) [U/L] | Activity (Rattus norvegicus [25]) [U/L] | Activity (Rattus norvegicus [26]) [g/L] | PT (Plasma [27]) [s] | Activity (Rattus norvegicus [29]) [µmol/L] | further results |
| --- | --- | --- | --- | --- | --- | --- | --- | --- | --- | --- | --- | --- | --- | --- | --- | --- | --- | --- | --- | --- | --- |
| CCOC(=O)C(C(=O)OCC)=C(C)c1c(O)c2ccccc2oc1=O | 67.2 | 2 | 1.6 | 71.8 | 51.3 | 513 | 2.3 | 1.41 | 5.1 | Active | 10.3 | 55.5 | 17.7 | 23 | 141 | 3.1 | 238.3 | 35.2 | 10.5 | 28.4 | Ratio (Plasma [2]): 0.13; Ratio (Plasma [3]): 0.13; Ratio (Plasma [4]): 0.13; Ki [10]: 68.9 µM; Activity (Plasma [14]): 86.06%; AST (Rattus norvegicus [19]): 209.9 U/L; PT (Plasma [20]): 30 s; Ratio (Plasma [23]): 1.99; fold change (FC) (Plasma [28]): 1.08; Drug metabolism (Rattus norvegicus [30]): Active |
| O=c1oc2ccccc2c(O)c1-c1csc(Nc2cccc([N+](=O)[O-])c2)n1 | 64.2 | 2.2 | 1.74 | 52.4 | >500 | 225 | 2.6 | 1.74 | 0.6 | Active | 9.6 | 65.1 | 17.3 | 24.4 | 741 | 2.8 | 294.6 | 39.7 | 14.4 | 29.7 | fold change (FC) (Plasma [14]): 1.18; AST (Rattus norvegicus [19]): 210.7 U/L; PT (Plasma [20]): 28.1 s; fold change (FC) (Plasma [28]): 1.48; Drug metabolism (Rattus norvegicus [30]): Active |
| Cc1cccc(Nc2nc(-c3c(O)c4ccccc4oc3=O)cs2)c1 | 66.2 | 1.8 | 1.2 | 67.3 | 27.6 | 172 | 3 | 1.68 | 2 | Active | 9.6 | 62.4 | 17.3 | 25 | 69.2 | 2.2 | 284.6 | 41.9 | 9.7 | 28.4 | Activity (Plasma [14]): 79.51%; AST (Rattus norvegicus [19]): 175.5 U/L; PT (Plasma [20]): 28.1 s; Drug metabolism (Rattus norvegicus [30]): Active |
| O=c1oc2ccccc2c(O)c1-c1csc(Nc2ccc(S(=O)(=O)O)cc2)n1 | 64.9 | 1.6 | 0.9 | 58.4 | >500 | 164 | 2.2 | 1.59 | – | Active | 10.4 | 63 | 19 | 26.5 | 141 | 2.4 | 269.7 | 40.8 | 12.4 | 19.3 | Ratio (Plasma [2]): 0.82; Ratio (Plasma [3]): 1.38; Ratio (Plasma [4]): 0.84; Ki [10]: 44.8 µM; fold change (FC) (Plasma [14]): 1.18; AST (Rattus norvegicus [19]): 207.5 U/L; PT (Plasma [20]): 28.6 s; Ratio (Plasma [23]): 2.6; fold change (FC) (Plasma [28]): 1.27; Drug metabolism (Rattus norvegicus [30]): Active |
| CC(=O)CC(c1ccccc1)c1c(O)c2ccccc2oc1=O (centres undefined) [WARFARIN] | 59.4 | 1.3 | – | 51.5 | 33.4 | 170 | – | – | 1.9 | – | 10.3 | – | – | 18.5 | – | 3.4 | 277.3 | 34.5 | – | 22.3 | Activity (Rattus norvegicus [31]): Toxic |
| C/C(=C(\C#N)C(=O)O)c1c(O)c2ccccc2oc1=O | 68.9 | – | – | – | 196.8 | – | – | – | 0.5 | – | 8.2 | – | – | 21 | 2340 | – | – | 38.6 | 9.2 | – | Ratio (Plasma [2]): 0.66; Ratio (Plasma [4]): 0.69; Activity (Rattus norvegicus [32]): 68.9 g/L; Ratio (Plasma [23]): 2.25; Activity (Rattus norvegicus [33]): 38.6 g/L |
